# Sampled rows, rich in hits. Any-hit rate of the full collection: about 3%.
# PKD1 kinase inh: PKD1 (human) kinase inhibition; Q15139; PKD1 kinase fluorescence polarization assay; inhibition, % (test concentration not listed); hit rate 0.056% among 200,000; in the data active = inhibition above about 50%
# Target sequence (Q15139 whole entry, looked up): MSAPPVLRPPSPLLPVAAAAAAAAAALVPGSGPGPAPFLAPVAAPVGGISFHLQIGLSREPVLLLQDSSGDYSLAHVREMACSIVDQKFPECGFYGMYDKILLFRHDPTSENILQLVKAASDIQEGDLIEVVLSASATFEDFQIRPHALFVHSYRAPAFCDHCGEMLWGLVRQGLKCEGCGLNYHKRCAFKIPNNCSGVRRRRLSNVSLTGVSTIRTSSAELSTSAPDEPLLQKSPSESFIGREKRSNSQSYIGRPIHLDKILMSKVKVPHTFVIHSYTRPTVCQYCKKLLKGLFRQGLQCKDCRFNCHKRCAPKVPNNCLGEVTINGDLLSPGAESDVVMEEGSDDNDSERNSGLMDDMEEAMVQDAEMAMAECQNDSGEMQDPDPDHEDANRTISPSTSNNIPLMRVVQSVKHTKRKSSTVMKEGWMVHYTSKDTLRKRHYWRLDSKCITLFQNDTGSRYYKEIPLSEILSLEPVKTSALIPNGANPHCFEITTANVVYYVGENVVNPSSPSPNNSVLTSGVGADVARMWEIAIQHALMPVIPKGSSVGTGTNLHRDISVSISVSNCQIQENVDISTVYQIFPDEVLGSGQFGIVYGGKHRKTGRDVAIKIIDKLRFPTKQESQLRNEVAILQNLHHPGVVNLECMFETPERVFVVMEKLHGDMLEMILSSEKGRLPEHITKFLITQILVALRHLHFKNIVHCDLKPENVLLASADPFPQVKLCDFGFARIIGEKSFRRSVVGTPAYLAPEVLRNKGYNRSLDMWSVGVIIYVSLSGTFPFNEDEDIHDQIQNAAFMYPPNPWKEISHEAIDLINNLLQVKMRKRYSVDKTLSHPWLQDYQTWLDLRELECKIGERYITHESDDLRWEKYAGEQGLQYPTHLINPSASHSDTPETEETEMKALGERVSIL
# Rad51 HR inh: Rad51 (human) homologous recombination inhibition; Q06609; hRad51 DNA strand exchange, fluorescence dequenching; inhibition, % at 10 µM; hit rate 0.085% among 200,000; AID 1385;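 active = inhibition above 40% at the single screening dose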;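 also: 0% = DMSO control wells and 100% = blanks with heterologous ssDNA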
#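 System: hRad51 filaments on single-stranded DNA; reagent: Fluorescein- and BHQ1-tagged 47-mer duplex; compound dosing: one concentration, 10 µM final; timing: filaments 15 min 37 °C, then compound 30 min; measured by: fluorescein emission 520 nm, excitation 485 nm; benchmarks: per-plate controls and blanks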
# KCC2 mod: modulates chloride dependent transport by human KCC2; hit rate 2.2% among 190,000; Q9H2X9; B-score of Tl+ flux slope (higher = more flux/activation; lower = inhibition) at 10 µM; KCC2 cells, thallium flux FluoZin-2 fluorescence; AID 1456;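 active = thallium flux slope and its plate-corrected score both differing from the plate sample mean at a set confidence after two filtering rounds, in either direction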;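 also: slope of fluorescence scaled to starting intensity during 10 to 20 s after thallium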
# ROMK mod: human ROMK K+ channel modulation, primary screen; Tet-inducible ROMK, thallium flux fluorescence; actives lie on both sides; B-score at 10 µM; hit rate 2% among 130,000; AID 1918;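 active = signal ratio slope over the read window, or its plate-corrected B-score, at least 3 SD from the plate mean, either direction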;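 also: B-score of the F/F0 ratio slope over 7 to 12 s after thallium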
# KCC2 secondary: confirmation of human KCC2 transport modulators | shares compounds with KCC2 mod | HEK293-KCC2, thallium flux, FluoZin2 fluorescence; active compounds read high | normalised thallium flux (F/F0 slope) at 10 µM | hit rate 15% among 3,700 | AID 1713;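 active = thallium flux slope above the same plate's solvent-only control mean plus 3 SD; inconclusive = the two replicate wells disagree; inactive = no significant difference from solvent-only control wells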
# KCC2 bumet counter: thallium flux persisting under bumetanide in KCC2 cells, counter-screen secondary assay; normalized thallium flux at 10 µM; shares compounds with KCC2 mod; HEK293-KCC2 + bumetanide/ouabain, thallium flux FluoZin2; active compounds read high; hit rate 49% among 3,700;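 active = thallium entry rate above the same plate's blocked-transporter control wells by more than 3 SD; inconclusive = the two repeat wells disagree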;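 also: raw slope of fluorescence over initial fluorescence between 10 and 20 s after thallium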
# KCC2 sec2: KCC2 (human) modulation, second secondary assay | shares compounds with KCC2 mod | HEK293-KCC2, thallium flux FluoZin2 fluorescence; actives lie on both sides; F/F0 rise rate, 10–20 s post-thallium | normalized thallium flux at 10 µM | hit rate 23% among 3,700 | AID 1715;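 active = thallium flux slope more than 3 SD above or below the plate's solvent-only control mean, mostly below; inconclusive = the two repeat wells disagreed; inactive = no significant shift from solvent-only controls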;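 also: raw slope with 0.1% DMSO as baseline and bumetanide as block control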
# HEK counter1: acts in parental HEK cells, KCC2 counter-screen; hit rate 46% among 3,700; thallium flux rate (normalised fluorescence) at 10 µM; shares compounds with KCC2 mod; AID 1716; HEK293 parental cells, thallium flux FluoZin2, ouabain; baseline-ratio fluorescence slope, 10–20 s after thallium;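 active = thallium flux rate significantly above the same plate's solvent-only control wells, beyond their mean plus 3 SD; inconclusive = the two replicate wells gave conflicting results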
# KCC2 ouabain: confirmation of human KCC2 modulators with ouabain; hit rate 48% among 3,700; raw Tl+ flux slope (below DMSO = inhibition, above = activation) at 10 µM; HEK293-KCC2, thallium flux FluoZin2 fluorescence; bidirectional: low = inhibitor, high = activator; shares compounds with KCC2 mod;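 active = thallium flux slope beyond 3 SD from same-plate DMSO control mean in most replicates, usually higher, sometimes lower; inconclusive = repeat tests gave conflicting results; inactive = no significant difference from controls in most replicates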;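 also: slope of initial-normalized fluorescence between seconds 10 and 20 after thallium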
# HEK293 Tl flux2: acts in parental HEK cells, second KCC2 counter-screen. shares compounds with KCC2 mod. HEK293 parental, thallium flux FluoZin-2 fluorescence slope. thallium flux slope at 10 µM. hit rate 33% among 3,700;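 active = thallium flux slope above the same plate's solvent-control mean plus 3 SD in both duplicate wells; inconclusive = duplicate wells that disagreed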;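 also: run without ouabain in cells lacking the KCC2 cotransporter; slope of fluorescence scaled to its starting value between 10 and 20 s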
# The depositor's hits bear a star; ? = inconclusive; / = no result given.
SMILES,PKD1 kinase inh,Rad51 HR inh,KCC2 mod,ROMK mod,KCC2 secondary,KCC2 bumet counter,KCC2 sec2,HEK counter1,KCC2 ouabain,HEK293 Tl flux2
Cc1cccc(C(=O)Nc2sc3c(c2C(=O)O)CCC3)c1,/,/,-1.4,/,/,/,/,/,/,/
CN1CCN(C(=S)c2cn(CCOc3ccccc3F)c3ccccc23)CC1,-5,2,-1.1,-1,/,/,/,/,/,/
Clc1cccc(Cl)c1-c1noc(CN2CCOCC2)n1,/,-3,1.3,/,/,/,/,/,/,/
Cc1ccc(O)c(N=Cc2cc(Cc3ccccc3)cc([N+](=O)[O-])c2O)c1,1,-37,-3.8*,0.0036,0.0067,?,0.032,0.0035,0.014*,?
O=[N+]([O-])c1ccc(-c2cn(-c3ccccc3F)c(=S)[nH]2)cc1,0,-37,5.8*,0.49,0.0093,0.012*,0.031,0.0089*,?,0.011*
CC(C)(C)C(=O)Nc1nc(=S)ss1,6,3,/,0.28,/,/,/,/,/,/
CC(C)CN1C(=O)/C(=C/c2ccco2)NC1=S,-9,/,53*,0.58,0.01,0.015*,0.035,0.058*,0.034*,0.018*
CN(c1ccccc1)c1ccc(/C=C(\CCC(=O)O)c2nc3ccccc3s2)cc1[N+](=O)[O-],3,5,-6.9*,-0.14,0.0053,0.0047,0.021*,0.0069,0.012*,0.0098
O=C(N/N=C/c1ccco1)c1cc(-c2cccc(Br)c2)nc2ccccc12,-5,/,2.5,-0.49,/,/,/,/,/,/
O=C(Nc1nnc(C2CC2)s1)c1n[nH]c(=O)c2ccccc12,/,-3,/,/,/,/,/,/,/,/
Clc1ccc(Oc2nc(N3CCOCC3)nc(N3CCOCC3)n2)cc1,1,3,7.6*,-0.68,0.0091,0.0068,0.03,0.0074,0.021,?
CC(C)OCCCNC(=O)C1CCC(CNS(=O)(=O)c2ccccc2)CC1 (stereo not drawn),-8,/,-1.6,0.52,/,/,/,/,/,/
Nc1c(C(=O)c2ccccc2)sc2nsc(SCCN3CCCC3)c12,/,-400,4.2*,/,0.006*,0.0072,0.03,0.0074,0.014*,0.01
COc1cccc(-c2nnc(NC(=O)c3ccc4ncsc4c3)o2)c1,8,-17,8.8*,0.48,0.013*,0.038*,0.032,0.017*,0.033*,?
S=c1[nH]nc(-c2cnccn2)n1-c1ccccc1,6,-3,-3.3,1.1,/,/,/,/,/,/
CCC(=O)N1CCN(c2ccccc2NC(=O)COc2ccccc2Cl)CC1,4,-2,/,/,0.0079,?,0.037,?,0.019,0.01
CCCOc1ccc(N2C(=O)C3ON(c4ccccc4)C(c4ccc(O)c(OC)c4)C3C2=O)cc1 (stereo not drawn),-4,/,-1,0.052,0.0055,0.0045,?,0.0078,0.018,0.0096
CCOc1ccc(C(=O)NC(=S)Nc2ccccn2)cc1[N+](=O)[O-],-8,-1,0.081,1.2,/,/,/,/,/,/
COc1ccc(C(=O)NCCc2nnc3ccc(SCC(=O)Nc4cc(C)on4)nn23)cc1,-14,-9,0.23,0.53,/,/,/,/,/,/
O=C(c1ccc(-c2ccccc2)cc1)C1CCCN(C(=O)c2ccncc2)C1 (stereo not drawn),-7,3,-1,/,/,/,/,/,/,/
COCc1cc(C)nc(OCC(=O)N/N=C/c2ccc(-c3cc([N+](=O)[O-])ccc3Cl)o2)c1C#N,-4,1,6.8*,-0.63,0.0072,0.015*,0.035,0.024*,0.027*,0.021*
Cc1cc(C)c(C#N)c(N2CCN(Cc3ccccc3)CC2)n1,-1,3,-3.7*,-0.21,0.017,0.0042,?,0.0067,0.014,0.0098
Cn1c(-c2sc3cc(C(F)(F)F)cnc3c2-c2cccs2)n[nH]c1=S,-5,/,10*,0.16,0.009,0.015*,0.031,0.0099*,?,0.01

# Screens from PubChem.
